# Experimental data taken from ChEMBL document CHEMBL4152233, “Design, synthesis and anthelmintic activity of 7-keto-sempervirol analogues” (Eur J Med Chem, 2018).
# pIC50: −log10 of the molar value. Calls of active or inactive are those of the source.
# What was measured:
# Schistosoma mansoni [1] = experiment: Antischistosomal activity against schistosomula of Schistosoma mansoni assessed as effect on parasite motility by throughput high content image analysis; assay type: functional, organism-based
# Summary of the method: (§1)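 Puerto Rican (NMRI) strain cercariae were mechanically transformed to schistosomula. About 120 larvae were co-cultured with compound for 72 hr at 37 °C, 5% CO2, at 0.625% DMSO final. Controls were DMSO and auranofin. Motility and phenotype were scored by automated image analysis, with a hit threshold of ≤-0.15 (phenotype) and ≤-0.35 (motility) in ≥70% of larvae. Runs were in duplicate, and IC50 was estimated from dose-response curves.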
# [2] = Cytotoxicity against MDBK cells after 24 hrs by MTT assay; assay type: cell-based, Bos taurus; conditions: cattle
# Summary of the method: (§2)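 Cells were grown to about 80% confluence (HepG2 in BME, MDBK in EMEM, each with 10% FBS). They were seeded at 2.5 x10^4 per well and rested 24 hr, then exposed 24 hr to compound at 100–0.01 µM (1.25% DMSO). Controls were DMSO and 1% Triton X-100. Viability was read by MTT, and CC50 came from dose-response curves run in triplicate.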
# [3] = Cytotoxicity against human HepG2 cells after 24 hrs by MTT assay; assay type: cell-based; summary of the method: as §2
# Schistosoma mansoni [4] = experiment: Antischistosomal activity against schistosomula of Schistosoma mansoni assessed as effect on parasite phenotype by throughput high content image analysis; assay type: functional, organism-based; summary of the method: as §1
# [5] = Selectivity index, ratio of IC50 for human HepG2 cells to IC50 for newly excysted juveline stage of Fasciola hepatica Italian assessed as effect on parasite phenotype; assay type: toxicity; conditions: read-out: Ratio IC50
# Summary of the method: (§3)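 Selectivity index was calculated as the CC50 from the HepG2 or MDBK MTT assay divided by the F. hepatica NEJ phenotype or motility IC50 from the 72 hr manual scoring assay.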
# [6] = Selectivity index, ratio of IC50 for MDBK cells to IC50 for newly excysted juveline stage of Fasciola hepatica Italian assessed as effect on parasite phenotype; assay type: toxicity; conditions: cattle, read-out: Ratio IC50; summary of the method: as §3
# [7] = Selectivity index, ratio of IC50 for human HepG2 cells to IC50 for newly excysted juveline stage of Fasciola hepatica Italian assessed as effect on parasite motility; assay type: toxicity; conditions: read-out: Ratio IC50; summary of the method: as §3
# [8] = Selectivity index, ratio of IC50 for MDBK cells to IC50 for antischistosomal activity against schistosomula of Schistosoma mansoni assessed as effect on parasite motility; assay type: toxicity; conditions: cattle, read-out: Ratio IC50
# Summary of the method: (§4)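 Selectivity index was calculated as the CC50 from the HepG2 or MDBK MTT assay divided by the schistosomula phenotype or motility IC50 from the 72 hr image-based screen.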
# [9] = Selectivity index, ratio of IC50 for human HepG2 cells to IC50 for antischistosomal activity against schistosomula of Schistosoma mansoni assessed as effect on parasite motility; assay type: toxicity; conditions: read-out: Ratio IC50; summary of the method: as §4
# Fasciola hepatica [10] = experiment: Antifasciola activity against newly excysted juveline stage of Fasciola hepatica Italian assessed as effect on parasite motility after 72 hrs; assay type: functional, organism-based
# Summary of the method: (§5)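 NEJs came from Italian-strain metacercariae, excysted either by pepsin/HCl or by needle rupture, then 1 hr in sodium tauroglycocholate. They were plated at 25 per well in RPMI-1640 with 1% FCS. Screening was at 25 and 12.5 µM, then titration from 10 to 0.625 µM (0.16% DMSO). Controls were DMSO and 10 µM triclabendazole. Motility and phenotype were scored at 72 hr, with IC50 from dose-response curves.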
# Fasciola hepatica [11] = experiment: Antifasciola activity against newly excysted juveline stage of Fasciola hepatica Italian assessed as effect on parasite phenotype after 72 hrs; assay type: functional, organism-based; summary of the method: as §5
# [12] = Selectivity index, ratio of IC50 for MDBK cells to IC50 for antischistosomal activity against schistosomula of Schistosoma mansoni assessed as effect on parasite phenotype; assay type: toxicity; conditions: cattle, read-out: Ratio IC50; summary of the method: as §4
# [13] = Selectivity index, ratio of IC50 for human HepG2 cells to IC50 for antischistosomal activity against schistosomula of Schistosoma mansoni assessed as effect on parasite phenotype; assay type: toxicity; conditions: read-out: Ratio IC50; summary of the method: as §4
# [14] = Selectivity index, ratio of IC50 for MDBK cells to IC50 for newly excysted juveline stage of Fasciola hepatica Italian assessed as effect on parasite motility; assay type: toxicity; conditions: cattle, read-out: Ratio IC50; summary of the method: as §3
# Schistosoma mansoni [15] = experiment: Antischistosomal activity against adult stage of Schistosoma mansoni assessed as effect on parasite motility after 72 hrs by microscopic method; assay type: functional, organism-based
# Summary of the method: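 Mice were infected percutaneously with 200 cercariae, and adults were recovered by portal perfusion at seven weeks. Three worm pairs per well in modified DMEM with 10% FCS were given compound at 50, 25, 12.5 and 6.25 µM final (0.3% DMSO) for 72 hr at 37 °C, 5% CO2. Controls were DMSO and auranofin. Worms were scored manually by microscopy at 24, 48 and 72 hr. Experiments were run in duplicate.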
# Schistosoma mansoni [16] = experiment: Antischistosomal activity against schistosomula of Schistosoma mansoni at 25 uM by throughput high content image analysis; assay type: functional, organism-based; summary of the method: as §1
# Fasciola hepatica [17] = experiment: Antifasciola activity against adult stage of Fasciola hepatica Italian assessed as effect on parasite motility after 72 hrs; assay type: functional, organism-based
# Fasciola hepatica [18] = experiment: Antifasciola activity against immature stage of Fasciola hepatica Italian assessed as effect on parasite motility after 72 hrs; assay type: functional, organism-based
pIC50 (Schistosoma mansoni [1]),pIC50 (Schistosoma mansoni [4]),Structure (SMILES),CC50 at 24 h [2],CC50 at 24 h [3],also measured
4.58,4.37,COc1ccc(CC(O)C2=C(C)CCCC2(C)C)cc1 (centres undefined),> 100 µM,> 100 µM,–
4.58,4.66,CC(C)c1cc2c(cc1O)C(=O)C[C@H]1C(C)(C)CCC[C@]21C,63.8 µM,80 µM,selectivity ratio [5]: 4.8; selectivity ratio [6]: 3.8; selectivity ratio [7]: 6.1; selectivity ratio [8]: 2.4; selectivity ratio [9]: 3.1; pIC50 (Fasciola hepatica [10]): 4.88; pIC50 (Fasciola hepatica [11]): 4.77; selectivity ratio [12]: 2.9; selectivity ratio [13]: 3.7; selectivity ratio [14]: 4.9
4.66,4.55,CC1(C)CCC[C@]2(C)c3ccc(O)cc3C(=O)C[C@@H]12 (relative stereo),> 100 µM,65.1 µM,selectivity ratio [9]: 3; selectivity ratio [13]: 2.3
4.89,4.60,CC1(C)CCC[C@]2(C)c3ccccc3C(=O)C(=O)[C@H]12 (relative stereo),> 100 µM,> 100 µM,pIC50 (Schistosoma mansoni [15]): < 4.30; Activity (Schistosoma mansoni [16]): Active
4.72,4.60,COc1ccc(CC(=O)C2=C(C)CCCC2(C)C)cc1,91.1 µM,> 100 µM,pIC50 (Schistosoma mansoni [15]): < 4.30; selectivity ratio [8]: 4.8; selectivity ratio [12]: 3.6; Activity (Schistosoma mansoni [16]): Active
4.40,4.40,COc1ccc(CC/C=C(\C)CCC=C(C)C)cc1,> 100 µM,> 100 µM,–
4.36,4.36,CC(C)=CCC/C(C)=C/CCc1ccccc1,> 100 µM,> 100 µM,–
4.74,4.60,CC1=C(C(=O)Cc2ccc(C(C)C)cc2)C(C)(C)CCC1,> 100 µM,71.7 µM,pIC50 (Schistosoma mansoni [15]): < 4.30; selectivity ratio [9]: 3.9; selectivity ratio [13]: 2.8; Activity (Schistosoma mansoni [16]): Active
4.58,4.36,COc1ccc2c(c1)[C@@]1(C)CCCC(C)(C)[C@@H]1CC2 (relative stereo),> 100 µM,> 100 µM,–
4.63,4.40,COc1cccc(CC(O)C2=C(C)CCCC2(C)C)c1 (centres undefined),> 100 µM,> 100 µM,–
4.83,4.40,CC1(C)CCC[C@]2(C)c3ccccc3C(=O)C[C@@H]12 (relative stereo),> 100 µM,84.2 µM,selectivity ratio [9]: 5.7; selectivity ratio [13]: 2.1
4.59,4.40,CC1=C(C(O)Cc2ccc(C(C)(C)C)cc2)C(C)(C)CCC1 (centres undefined),> 100 µM,> 100 µM,–
4.56,4.40,CC1=C(C(O)Cc2ccc(C(C)C)cc2)C(C)(C)CCC1 (centres undefined),> 100 µM,> 100 µM,–
4.55,4.36,COc1ccc2c(c1)CC[C@H]1C(C)(C)CCC[C@]21C (relative stereo),> 100 µM,89 µM,selectivity ratio [9]: 3.3; selectivity ratio [13]: 2.1
4.57,4.36,COc1cccc(CC/C=C(\C)CCC=C(C)C)c1,> 100 µM,> 100 µM,–
5.19,4.64,COc1ccc2c(c1)C(=O)C(=O)[C@@H]1C(C)(C)CCC[C@]21C (relative stereo),> 100 µM,84.9 µM,pIC50 (Schistosoma mansoni [15]): < 4.30; selectivity ratio [9]: 13.2; selectivity ratio [13]: 3.7; Activity (Schistosoma mansoni [16]): Active
4.58,4.36,COc1ccc2c(c1)[C@@]1(C)CCCC(C)(C)[C@H]1C(=O)C2=O (relative stereo),> 100 µM,> 100 µM,–
4.59,4.36,CC1=C(C(=O)Cc2ccccc2)C(C)(C)CCC1,> 100 µM,> 100 µM,–
4.72,4.55,CC1=C(C(=O)Cc2ccc(C(C)(C)C)cc2)C(C)(C)CCC1,> 100 µM,> 100 µM,–
4.75,4.54,COc1ccc2c(c1)C(=O)C[C@H]1C(C)(C)CCC[C@]21C (relative stereo),> 100 µM,> 100 µM,–
4.57,4.36,COc1cc(CC(=O)C2=C(C)CCCC2(C)C)cc(OC)c1OC,> 100 µM,> 100 µM,–
4.99,4.85,COc1ccc2c(c1)[C@@]1(C)CCCC(C)(C)[C@@H]1CC2=O (relative stereo),70.6 µM,33.1 µM,selectivity ratio [5]: 3.3; pIC50 (Fasciola hepatica [17]): 4.40; selectivity ratio [6]: 7.1; selectivity ratio [7]: 3.9; pIC50 (Schistosoma mansoni [15]): < 4.30; selectivity ratio [8]: 6.9; pIC50 (Fasciola hepatica [18]): 4.84; selectivity ratio [9]: 3.2; pIC50 (Fasciola hepatica [10]): 5.08; pIC50 (Fasciola hepatica [11]): 5.00; selectivity ratio [12]: 5; selectivity ratio [13]: 2.3; Activity (Schistosoma mansoni [16]): Active; selectivity ratio [14]: 8.3
4.36,4.36,COc1cc(CC(O)C2=C(C)CCCC2(C)C)cc(OC)c1OC (centres undefined),> 100 µM,> 100 µM,–
4.67,4.36,CC1=C(C(O)Cc2ccccc2)C(C)(C)CCC1 (centres undefined),> 100 µM,> 100 µM,–
4.55,4.38,COc1cccc(CC(=O)C2=C(C)CCCC2(C)C)c1,> 100 µM,> 100 µM,–
